In one data set the test system is Enterococcus faecalis. As to the kind of experiment: Antibacterial activity against Enterococcus faecalis ATCC 29212 after 16 hrs by broth microdilution method. In kind it is functional. The settings on record: ATCC 29212, 16 h. The gist of the method:
(§1)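 Broth microdilution MIC with the inoculum standardized to about 5 × 10^5 CFU/mL. Plates were incubated 16 h at 37 °C. MIC was taken as the lowest concentration with no visible bacterial growth. Each experiment was run three times.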
On the technique in general: In broth dilution the organism is exposed to a series of concentrations in liquid medium.

Data set [1] has as its system Escherichia coli. The data set can be described thus: Antibacterial activity against ESBL-producing Escherichia coli ATCC 35218 after 16 hrs by broth microdilution method. It counts as functional. To be noted: ATCC 35218, 16 h. The method in brief:
as §1

For another data set, the system named is Staphylococcus aureus. The data set can be described thus: Antibacterial activity against methicillin-resistant Staphylococcus aureus ATCC 43300 after 16 hrs by broth microdilution method. In kind it is functional. To be noted: ATCC 43300, 16 h.
A further data set has as its system Pseudomonas aeruginosa. As to the kind of experiment: Antibacterial activity against Pseudomonas aeruginosa ATCC 15442 after 16 hrs by broth microdilution method. In kind it is functional. To be noted: ATCC 15442, 16 h. The gist of the method:
as §1

For the next data set, the system named is Klebsiella pneumoniae. The data set can be described thus: Antibacterial activity against Klebsiella pneumoniae ATCC 700603 after 16 hrs by broth microdilution method. It counts as functional. To be noted: Klebsiella pneumoniae, 700603, 16 h. The method in brief:
as §1

Data set [2] has as its system Escherichia coli. As to the kind of experiment: Bactericidal activity against ESBL-producing Escherichia coli ATCC 35218 after 2 to 24 hrs by time kill assay. It counts as functional, organism-based. The method in brief:
(§2)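 Overnight MHB culture was diluted into fresh MHB at 5 × 10^5 CFU/mL. Tubes got varied compound concentrations, with untreated inoculated medium as control, and were shaken at 37 °C. At 2, 4, 6, 8, 12 and 24 h, samples were serially diluted, plated on tryptic soy agar and incubated overnight at 37 °C, then colonies were counted. Done at least three times, mean/SD.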

In the next data set the test system is BEAS-2B. As to the kind of experiment: Cytotoxicity against human BEAS2B cells assessed as reduction in cell viability at 0.064 to 40 uM after 48 hrs by MTS assay. In kind it is cell-based. The method in brief:
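BEAS-2B cells grown in RPMI-1640 or DMEM with 10% FBS at 37 °C under 5% CO2. Seeded at 1 × 10^5 cells/mL and left to adhere 12 h. Exposed to compound at various concentrations in triplicate for 48 h, with cisplatin and paclitaxel as positive controls. MTS was added for 4 h, then cells were lysed in SDS/DMF and OD read at 490 nm. IC50 by Reed–Muench.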

Data set [3] has as its system Escherichia coli. The data set can be described thus: Bacteriostatic activity against ESBL-producing Escherichia coli ATCC 35218 after 2 to 24 hrs by time kill assay. In kind it is functional, organism-based. The gist of the method: as §2

Each structure is given as a SMILES string. Converted amounts (≈) assume the structure as drawn. The source made the active and inactive calls. The rule behind the calls is not given here.

As to `COc1cccc2c1CO[C@@H]2C[C@@H](O)[C@@H](O)[C@H]1O[C@@H]1C`, the MIC against Enterococcus faecalis, with Escherichia coli [1], with Staphylococcus aureus, against Pseudomonas aeruginosa and in the data set with Klebsiella pneumoniae was more than 128 µg/mL in each case.

For `C=C1[C@H]2C(=O)[C@]3(C)C=C4C(=O)OC[C@]14[C@@]1(CC[C@H]4C(C)(C)C(=O)C=C[C@]4(C)[C@H]21)C3`, the MIC against Enterococcus faecalis was more than 128 µg/mL; with Escherichia coli [1] it was 32 µg/mL (≈ 81.5 µM); against Staphylococcus aureus, 64 µg/mL (≈ 163 µM); in the data set with Pseudomonas aeruginosa it was 32 µg/mL (≈ 81.5 µM); against Klebsiella pneumoniae, 64 µg/mL (≈ 163 µM).

Regarding `CCC[C@H](O)[C@H](O)C[C@H]1OCc2cccc(OC)c21`, the MIC in the data set with Enterococcus faecalis was 32 µg/mL (≈ 120 µM); in the data set on Escherichia coli [1] it was 8 µg/mL (≈ 30 µM); against Staphylococcus aureus, more than 128 µg/mL; with Pseudomonas aeruginosa it was 32 µg/mL (≈ 120 µM); in the data set with Klebsiella pneumoniae it was more than 128 µg/mL.

Turning to `CCC[C@H](O)[C@H](O)C[C@H]1OCc2c(OC)cccc21`, the outcome in the data set with Escherichia coli [2] was Active. The MIC came out at 32 µg/mL (≈ 120 µM) in the data set on Enterococcus faecalis; 4 µg/mL (≈ 15 µM) in the data set on Escherichia coli [1]; 32 µg/mL (≈ 120 µM) against Staphylococcus aureus; 4 µg/mL (≈ 15 µM) against Pseudomonas aeruginosa; 16 µg/mL (≈ 60.1 µM) in the data set with Klebsiella pneumoniae. In addition, the Activity entry in the data set with BEAS-2B is on record as “Non-Toxic”.

For `CO/N=C(\C(=O)N[C@@H]1C(=O)N2C(C(=O)O)=C(CSc3nc(=O)c(O)nn3C)CS[C@H]12)c1csc(N)n1` [CEFTRIAXONE], the MIC in the data set on Pseudomonas aeruginosa and in the data set with Klebsiella pneumoniae was 1 µg/mL (≈ 1.8 µM) in each case.

Consider `NCC[C@H](O)C(=O)N[C@@H]1C[C@H](N)[C@@H](O[C@H]2O[C@H](CN)[C@@H](O)[C@H](O)[C@H]2O)[C@H](O)[C@H]1O[C@H]1O[C@H](CO)[C@@H](O)[C@H](N)[C@H]1O` [AMIKACIN], for which, in the data set on Escherichia coli [1], the lowest concentration to inhibit growth (MIC) was 2 µg/mL (≈ 3.42 µM).

For the compound `CC1(C)C(=O)C=C[C@@]2(C)[C@H]1CC[C@@]13C[C@@]4(C)C=C5C(=O)OC[C@]51[C@@]1(CO1)[C@@H](C4=O)[C@@H]23`, the MIC was more than 128 µg/mL against Enterococcus faecalis; 32 µg/mL (≈ 78.3 µM) in the data set on Escherichia coli [1]; more than 128 µg/mL in the data set with Staphylococcus aureus; 64 µg/mL (≈ 157 µM) against Pseudomonas aeruginosa; more than 128 µg/mL against Klebsiella pneumoniae.

For `C=C1[C@H]2C(=O)[C@@]3(C)C[C@]4(CC[C@H]5C(C)(C)C(=O)C=C[C@]5(C)[C@H]24)[C@@]12COC(=O)[C@@H]2[C@H]3O`, the result with Escherichia coli [3] was Active. The MIC is 32 µg/mL (≈ 78 µM) in the data set with Enterococcus faecalis; 2 µg/mL (≈ 4.87 µM) against Escherichia coli [1]; 32 µg/mL (≈ 78 µM) in the data set with Staphylococcus aureus; 8 µg/mL (≈ 19.5 µM) in the data set with Pseudomonas aeruginosa; 32 µg/mL (≈ 78 µM) in the data set with Klebsiella pneumoniae. In addition, the Activity result in the data set with BEAS-2B was “Non-Toxic”.

`O=C(N[C@H](CO)[C@H](O)c1ccc([N+](=O)[O-])cc1)C(Cl)Cl` [CHLORAMPHENICOL]: the MIC against Enterococcus faecalis is 16 µg/mL (≈ 49.5 µM).

For the compound `C=C1[C@H]2C(=O)[C@]3(C)C=C4C(=O)OC[C@]14[C@@]1(CC[C@H]4C(C)(C)C(=O)C=C[C@]4(C)[C@]21O)C3`, the MIC in the data set with Enterococcus faecalis is more than 128 µg/mL; in the data set on Escherichia coli [1], 64 µg/mL (≈ 157 µM); with Staphylococcus aureus it was more than 128 µg/mL; in the data set on Pseudomonas aeruginosa, more than 128 µg/mL; with Klebsiella pneumoniae it was more than 128 µg/mL.

Regarding `COc1cccc(/C=C/[C@@H](O)[C@@H](O)[C@H]2O[C@@H]2C)c1CO`, the MIC in the data set on Enterococcus faecalis was more than 128 µg/mL; in the data set on Escherichia coli [1] it was 32 µg/mL (≈ 114 µM); with Staphylococcus aureus it was 64 µg/mL (≈ 228 µM); in the data set with Pseudomonas aeruginosa, 32 µg/mL (≈ 114 µM); against Klebsiella pneumoniae, more than 128 µg/mL.

The MIC is the lowest concentration found to suppress growth. The low end stands for greater potency, the high end for weaker potency.
